According to ChEMBL document CHEMBL4261524, “Succinct synthesis of saturated hydroxy fatty acids and in vitro evaluation of all hydroxylauric acids on FFA1, FFA4 and GPR84” (Medchemcomm, 2017):
pEC50: −log10 of the molar value. The source made the active and inactive calls. The rule behind the calls is not given here.

Experiments:
[1] = target: T1, G-protein coupled receptor 84 (Homo sapiens, UniProt Q9NQS5); test: Agonist activity at N-terminal FLAG-tagged/C-terminal eYFP-fused human GPR84 expressed in CHO cell membranes assessed as inhibition of forskolin-induced cAMP accumulation preincubated for 20 mins followed by forskolin-induction and measured after 20 mins; format: functional, cell-based
T1 sequence (Q9NQS5 whole entry, the tested form may be a part): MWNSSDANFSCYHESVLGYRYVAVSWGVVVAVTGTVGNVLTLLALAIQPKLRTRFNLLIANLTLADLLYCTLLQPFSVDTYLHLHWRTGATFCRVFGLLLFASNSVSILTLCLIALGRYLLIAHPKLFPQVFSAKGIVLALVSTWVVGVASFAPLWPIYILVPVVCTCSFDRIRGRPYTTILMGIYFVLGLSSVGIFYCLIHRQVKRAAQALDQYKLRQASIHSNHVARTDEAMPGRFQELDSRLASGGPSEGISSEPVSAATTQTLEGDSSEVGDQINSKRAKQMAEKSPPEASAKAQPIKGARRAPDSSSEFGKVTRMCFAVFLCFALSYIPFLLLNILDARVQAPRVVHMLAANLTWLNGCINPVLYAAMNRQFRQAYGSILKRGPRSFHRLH

[2] = target: T1, G-protein coupled receptor 84; test: Agonist activity at N-terminal FLAG-tagged/C-terminal eYFP-fused human GPR84 expressed in CHO cell membranes assessed as inhibition of forskolin-induced cAMP accumulation up to 100 uM preincubated for 20 mins followed by forskolin-induction and measured after 20 mins; format: functional, cell-based
[3] = target: T1, G-protein coupled receptor 84; test: Agonist activity at N-terminal FLAG-tagged/C-terminal eYFP-fused human GPR84 expressed in CHO cell membranes assessed as induction of [35S]GTPgammaS binding after 1 hr by liquid scintillation counting method; format: functional
Summary of the method: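 Membranes were prepared from FLAG-GPR84-eYFP-expressing cells by homogenization in 10 mM Tris-HCl pH 7.4 with 0.1 mM EDTA, a 1000 × g spin to clear debris, then a 38 000 × g pellet. 10 μg membrane was incubated 1 h at 30 °C in HEPES/MgCl2/NaCl buffer, pH 7.5, with 0.05% fatty-acid-free BSA, 1 μM GDP and 0.1 nM [35S]GTPγS. Binding was read on GF/C filters by scintillation counting; means ± SEM, n ≥ 3.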

[4] = target: T2, Free fatty acid receptor 1 (Homo sapiens, UniProt O14842); test: Agonist activity at N-terminal FLAG-tagged/C-terminal eYFP-fused human FFA1 receptor expressed in Flp-In T-Rex 293 cells assessed as induction of Ca2+ mobilization after 45 mins by Fura2-AM dye-based fluorescence assay; format: functional, cell-based
T2 sequence (O14842 whole entry, the tested form may be a part): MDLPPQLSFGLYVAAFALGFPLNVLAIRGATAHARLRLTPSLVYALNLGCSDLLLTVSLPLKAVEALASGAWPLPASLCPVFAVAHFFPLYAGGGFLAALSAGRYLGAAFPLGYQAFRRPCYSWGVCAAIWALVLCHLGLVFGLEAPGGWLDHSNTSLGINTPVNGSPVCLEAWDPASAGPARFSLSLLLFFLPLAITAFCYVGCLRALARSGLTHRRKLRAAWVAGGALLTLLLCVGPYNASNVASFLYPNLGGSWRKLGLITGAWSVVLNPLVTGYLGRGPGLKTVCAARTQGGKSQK

[5] = target: T3, Free fatty acid receptor 4 (Homo sapiens, UniProt Q5NUL3); test: Agonist activity at N-terminal FLAG-tagged/C-terminal eYFP-fused human FFA4 receptor expressed in HEK293T cells assessed as induction of beta-arrestin-2 recruitment after 5 mins by BRET assay; format: functional, cell-based
T3 sequence (Q5NUL3 whole entry): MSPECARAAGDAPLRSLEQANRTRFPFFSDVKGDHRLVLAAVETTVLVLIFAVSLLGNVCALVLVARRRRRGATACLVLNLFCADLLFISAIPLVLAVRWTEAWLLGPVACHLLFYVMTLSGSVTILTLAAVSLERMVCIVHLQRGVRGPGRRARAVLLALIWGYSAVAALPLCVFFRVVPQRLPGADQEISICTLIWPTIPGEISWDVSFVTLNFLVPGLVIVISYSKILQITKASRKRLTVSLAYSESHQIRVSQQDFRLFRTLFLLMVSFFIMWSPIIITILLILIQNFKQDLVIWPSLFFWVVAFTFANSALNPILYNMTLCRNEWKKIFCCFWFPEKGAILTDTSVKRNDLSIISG

[6] = target: T2, Free fatty acid receptor 1; test: Agonist activity at N-terminal FLAG-tagged/C-terminal eYFP-fused human FFA1 receptor expressed in HEK293T cells assessed as induction of beta-arrestin-2 recruitment at 100 uM after 15 mins by BRET assay relative to control; format: functional, cell-based
[7] = target: T2, Free fatty acid receptor 1; test: Agonist activity at N-terminal FLAG-tagged/C-terminal eYFP-fused human FFA1 receptor expressed in HEK293T cells assessed as induction of beta-arrestin-2 recruitment after 15 mins by BRET assay; format: functional, cell-based

pEC50 [1]	inhibition [2]	pEC50 [3]	pEC50 [5]	Activity [6] [%]	pEC50 [7]	Structure (SMILES)	pEC50 [4]
5.06	inactive	4.98	5.12			CCCCCCCCCCCC(=O)O [DODECANOATE]	4.94
			5.76			CCCCCCC(O)CCCCCCCCCCC(=O)O (centres undefined)	
		5.28	< 4.00	< 25	< 4.00	CCCCCCCCCC(O)CC(=O)O (centres undefined)	
		< 4.00	< 4.00		< 4.00	CC(O)CCCCCCCCCC(=O)O (centres undefined)	
		< 4.00	< 4.00		< 4.00	CCCCCC(O)CCCCCC(=O)O (centres undefined)	
		< 4.00	< 4.00		< 4.00	CCCC(O)CCCCCCCC(=O)O (centres undefined)	
		< 4.00	< 4.00		< 4.00	CCC(O)CCCCCCCCC(=O)O (centres undefined)	
		4.42	< 4.00		< 4.00	CCCCCCCCC(O)CCC(=O)O (centres undefined)	
		< 4.00	< 4.00		< 4.00	CCCCCCCC(O)CCCC(=O)O (centres undefined)	
		< 4.00	< 4.00		< 4.00	CCCCC(O)CCCCCCC(=O)O (centres undefined)	
		< 4.00	< 4.00		4.73	CCCCCCC(O)CCCCC(=O)O (centres undefined)	
		4.89	< 4.00		5.17	CCCCCCCCCCC(O)C(=O)O (centres undefined)	

Structure (SMILES)	pEC50 [1]	inhibition [2]	pEC50 [3]	pEC50 [5]	Activity [6] [%]	pEC50 [7]	pEC50 [4]
CCCCCC[C@@H](O)C/C=C\CCCCCCCC(=O)O				5.88			4.94
O=C(O)CCCCCCCCCCCO			4.68	< 4.00		< 4.00	
O=C(O)CCCCCCCCCCCCCCCO				5.77			4.68
